# Source: publication PMC7717620 (Nucleosides, nucleotides & nucleic acids, 2019)
# Entries after “also recorded” stand apart in the source; their conditions may differ.
# Legend:
# [1] = system: Huh-7 cells; assay: intracellular metabolism in Huh-7 cells; type: in vitro ADME, human; settings: Huh-7, 50 μM, 4 h
# [2] = system: HepG2 cells; assay: intracellular metabolism in HepG2 cells; type: in vitro ADME, human; settings: HepG2, 50 μM, 4 h
# [3] = system: primary mouse hepatocytes; assay: intracellular metabolism in primary mouse hepatocytes; type: in vitro ADME; settings: 50 μM, 4 h
# [4] = system: primary rat hepatocytes; assay: intracellular metabolism in primary rat hepatocytes; type: in vitro ADME; settings: 50 μM, 4 h
# [5] = system: primary dog hepatocytes; assay: intracellular metabolism in primary dog hepatocytes; type: in vitro ADME; settings: 50 μM, 4 h
# [6] = system: primary monkey hepatocytes; assay: intracellular metabolism in primary monkey hepatocytes; type: in vitro ADME; settings: 50 μM, 4 h
# [7] = system: primary human hepatocytes; assay: intracellular metabolism in primary human hepatocytes; type: in vitro ADME; settings: 50 μM, 4 h
# [8] = system: human cardiomyocytes; assay: cellular accumulation and metabolism in human cardiomyocytes; type: in vitro ADME; settings: 10 μM
# [9] = system: human cardiomyocytes; assay: recording of human cardiomyocyte beating patterns; type: cell-based; settings: for change in beating rate or rhythm of cardiomyocytes (observation): up to 48 h
# [10] = system: monkey heart and kidney; settings: three weeks post a three-week dosing (week 6); cited from earlier work
# [11] = system: patients; settings: of the 34 patients treated, phase IIb; cited from earlier work
# [12] = system: HCV genotype 1 b RNA replication; assay: subgenomic HCV replicon system, inhibition of HCV RNA replication in Huh-7 cells; type: cell-based, hepatitis C virus; settings: HCV genotype 1 b subgenomic replicon
# Summary of the method: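 HCV genotype 1b subgenomic replicon in Huh-7 cells. HCV RNA and cellular ribosomal RNA were extracted and amplified, so replication and cytotoxicity were read in the same cells.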
# [13] = all three concentrations (2, 10 and 50 μM)
structure (smiles),measurement,setting,value
"COc1nc(N)nc2c1ncn2[C@@H]1O[C@H](COP(=O)(N[C@@H](C)C(=O)OCC(C)(C)C)Oc2cccc3ccccc23)[C@@H](O)[C@@]1(C)O (stereo partly drawn) [BMS-986094, Neopentyl ((((2R,3R,4R,5R)-5-(2-amino-6-methoxy-9H-purin-9-yl)-3,4-dihydroxy-4-methyltetrahydrofuran-2-yl)methoxy)(naphthalen-1-yloxy)phosphoryl)-L-alaninate]",Intracellular concentration: Prodrugs,[1],"2,900 ± 358 pmol/10^6 cells"
same,"parent prodrug level, times the level observed for DAPN-PD",[1],17 times
same,"parent prodrug level, times the level observed for IDX-184",[1],260 times
same,Intracellular concentration: Prodrugs,[2],"2,400 ± 9 pmol/10^6 cells"
same,"parent prodrug level, times the level observed for DAPN-PD",[2],6 times
same,"parent prodrug level, times the level observed for IDX-184",[2],110 times
same,Intracellular concentration: NTP (triphosphate of N),[3],undetectable and BLOQ
same,Intracellular concentration: Prodrugs,[3],880 ± 135 pmol/10^6 cells
same,Intracellular concentration: Prodrugs,[4],52 pmol/10^6 cells
same,Intracellular concentration: Prodrugs,[5],"2,200 ± 68 pmol/10^6 cells"
same,Intracellular concentration: Prodrugs,[6],150 ± 19 pmol/10^6 cells
same,Intracellular concentration: Prodrugs,[7],"4,100 ± 569 pmol/10^6 cells"
same,Intracellular concentration in human cardiomyocytes: NTP (triphosphate of N),[8]; 4 h,BLOQ
same,Intracellular concentration in human cardiomyocytes: Prodrugs,[8]; 4 h,800 ± 118 pmol/10^6 cells
same,Intracellular concentration in human cardiomyocytes: NTP (triphosphate of N),[8]; 8 h,BLOQ
same,Intracellular concentration in human cardiomyocytes: Prodrugs,[8]; 8 h,810 ± 80 pmol/10^6 cells
same,"level of intact prodrug, fold higher than DAPN-PD","[8]; human cardiomyocytes, 4 h",11 fold
same,"level of intact prodrug, fold higher than IDX-184","[8]; human cardiomyocytes, 4 h",37 fold
same,Beating rate of human cardiomyocytes,"[9]; 2 μM, 2 h",31.0 ± 0 beats/minute
same,Beating rate of human cardiomyocytes,"[9]; 2 μM, 4 h",30.5 ± 0.7 beats/minute
same,Beating rate of human cardiomyocytes,"[9]; 2 μM, 8 h",34.5 ± 0.7 beats/minute
same,Beating rate of human cardiomyocytes,"[9]; 2 μM, 12 h",36.0 ± 0 beats/minute
same,Beating rate of human cardiomyocytes,"[9]; 2 μM, 24 h",32.5 ± 0.7 beats/minute
same,Beating rate of human cardiomyocytes,"[9]; 2 μM, 48 h",26.5 ± 0.7 beats/minute
same,change in beating rate or rhythm of cardiomyocytes (observation),[9]; 2 μM,no clear change in beating rate or rhythm
same,Beating rate of human cardiomyocytes,"[9]; 10 μM, 2 h",31.0 ± 0 beats/minute
same,Beating rate of human cardiomyocytes,"[9]; 10 μM, 4 h",31.0 ± 0 beats/minute
same,Beating rate of human cardiomyocytes,"[9]; 10 μM, 8 h",35.0 ± 0 beats/minute
same,Beating rate of human cardiomyocytes,"[9]; 10 μM, 12 h",36.0 ± 0 beats/minute
same,Beating rate of human cardiomyocytes,"[9]; 10 μM, 24 h",34.5 ± 0.7 beats/minute
same,Beating rate of human cardiomyocytes,"[9]; 10 μM, 48 h",35.5 ± 2.1 beats/minute
same,change in beating rate or rhythm of cardiomyocytes (observation),[9]; 10 μM,changes to both beat rate and rhythm were noted; also recorded: higher beating rates were observed starting from 12 h
same,time until cardiomyocytes stopped beating,[9]; 50 μM,≤ 2 h
same,Beating rate of human cardiomyocytes,"[9]; 50 μM, 2 h",0 ± 0 beats/minute
same,Beating rate of human cardiomyocytes,"[9]; 50 μM, 4 h",0 ± 0 beats/minute
same,Beating rate of human cardiomyocytes,"[9]; 50 μM, 8 h",0 ± 0 beats/minute
same,Beating rate of human cardiomyocytes,"[9]; 50 μM, 12 h",32.0 beats/minute
same,Beating rate of human cardiomyocytes,"[9]; 50 μM, 24 h",34.0 ± 0 beats/minute
same,Beating rate of human cardiomyocytes,"[9]; 50 μM, 48 h",0 ± 0 beats/minute
same,rhythm of cardiomyocytes (observation),"[9]; 50 μM, beating resumed briefly at 12 and 24 h",very unstable rhythm
same,levels of 2’-C-Me-GTP in the heart and kidney,[10],"2,610–4,280 ng/mL"
same,deaths,[11],one death
same,patients with some evidence of cardiac dysfunction,[11],14
"CC(C)(CO)C(=O)SCCOP(=O)(NCc1ccccc1)OC[C@H]1O[C@@H](n2cnc3c(=O)[nH]c(N)nc32)[C@](C)(O)[C@@H]1O (mixture of isomers) [IDX-184, S-(2-(((((2R,3R,4R,5R)-5-(2-Amino-6-oxo-1,6-dihydro-9H-purin-9-yl)-3,4-dihydroxy-4-methyltetrahydrofuran-2-yl)methoxy)(benzylamino)phosphoryl)oxy)ethyl) 3-hydroxy-2,2-dimethylpropanethioate]",Replicon Huh-7 EC50,[12],sub-micromolar
same,Intracellular concentration: Prodrugs,[1],11 ± 1 pmol/10^6 cells
same,Intracellular concentration: Prodrugs,[2],21 ± 1 pmol/10^6 cells
same,Intracellular concentration: Prodrugs,[3],220 ± 3 pmol/10^6 cells
same,Intracellular concentration: Prodrugs,[4],"1,100 ± 471 pmol/10^6 cells"
same,Intracellular concentration: Prodrugs,[5],110 ± 2 pmol/10^6 cells
same,Intracellular concentration: Prodrugs,[6],75 ± 3 pmol/10^6 cells
same,Intracellular concentration: Prodrugs,[7],160 ± 18 pmol/10^6 cells
same,Intracellular concentration in human cardiomyocytes: Prodrugs,[8]; 4 h,21 ± 1 pmol/10^6 cells
same,Intracellular concentration in human cardiomyocytes: Prodrugs,[8]; 8 h,9.8 ± 1.4 pmol/10^6 cells
same,"intact prodrug level, times lower than BMS-986094","[8]; human cardiomyocytes, 8 h",83 times
same,Beating rate of human cardiomyocytes,"[9]; 2 μM, 2 h",32.0 ± 0 beats/minute
same,Beating rate of human cardiomyocytes,"[9]; 2 μM, 4 h",31.5 ± 0.7 beats/minute
same,Beating rate of human cardiomyocytes,"[9]; 2 μM, 8 h",37.0 ± 1.4 beats/minute
same,Beating rate of human cardiomyocytes,"[9]; 2 μM, 12 h",36.0 ± 1.4 beats/minute
same,Beating rate of human cardiomyocytes,"[9]; 2 μM, 24 h",32.5 ± 0.7 beats/minute
same,Beating rate of human cardiomyocytes,"[9]; 2 μM, 48 h",24.0 ± 1.4 beats/minute
same,Beating rate of human cardiomyocytes,"[9]; 10 μM, 2 h",30.0 ± 1.4 beats/minute
same,Beating rate of human cardiomyocytes,"[9]; 10 μM, 4 h",30.0 ± 0 beats/minute
same,Beating rate of human cardiomyocytes,"[9]; 10 μM, 8 h",34.0 ± 0 beats/minute
same,Beating rate of human cardiomyocytes,"[9]; 10 μM, 12 h",34.0 ± 1.4 beats/minute
same,Beating rate of human cardiomyocytes,"[9]; 10 μM, 24 h",31.0 ± 1.4 beats/minute
same,Beating rate of human cardiomyocytes,"[9]; 10 μM, 48 h",25.0 ± 1.4 beats/minute
same,Beating rate of human cardiomyocytes,"[9]; 50 μM, 2 h",33.0 ± 0 beats/minute
same,Beating rate of human cardiomyocytes,"[9]; 50 μM, 4 h",31.5 ± 0.7 beats/minute
same,Beating rate of human cardiomyocytes,"[9]; 50 μM, 8 h",34.5 ± 0.7 beats/minute
same,Beating rate of human cardiomyocytes,"[9]; 50 μM, 12 h",34.5 ± 0.7 beats/minute
same,Beating rate of human cardiomyocytes,"[9]; 50 μM, 24 h",34.5 ± 4.9 beats/minute
same,Beating rate of human cardiomyocytes,"[9]; 50 μM, 48 h",27.5 ± 0.7 beats/minute
same,change in beating rate or rhythm of cardiomyocytes (observation),[9]; [13],no obvious beating rate change; also recorded: no apparent change in beating; also recorded: no apparent changes to beat rate or rhythm
"CC(C)OC(=O)[C@H](C)N[P@](=O)(OC[C@H]1O[C@@H](n2ccc(=O)[nH]c2=O)[C@](C)(F)[C@@H]1O)Oc1ccccc1 [Sofosbuvir, sofosbuvir]",Intracellular concentration in human cardiomyocytes: Prodrugs,[8]; 4 h,56 ± 3 pmol/10^6 cells
same,Intracellular concentration in human cardiomyocytes: Prodrugs,[8]; 8 h,42 ± 4 pmol/10^6 cells
same,Beating rate of human cardiomyocytes,"[9]; 2 μM, 2 h",36.5 ± 2.1 beats/minute
same,Beating rate of human cardiomyocytes,"[9]; 2 μM, 4 h",35.0 ± 1.4 beats/minute
same,Beating rate of human cardiomyocytes,"[9]; 2 μM, 8 h",38.5 ± 0.7 beats/minute
same,Beating rate of human cardiomyocytes,"[9]; 2 μM, 12 h",36.5 ± 0.7 beats/minute
same,Beating rate of human cardiomyocytes,"[9]; 2 μM, 24 h",33.0 ± 0 beats/minute
same,Beating rate of human cardiomyocytes,"[9]; 2 μM, 48 h",25.5 ± 0.7 beats/minute
same,Beating rate of human cardiomyocytes,"[9]; 10 μM, 2 h",34.0 ± 1.4 beats/minute
same,Beating rate of human cardiomyocytes,"[9]; 10 μM, 4 h",33.0 ± 1.4 beats/minute
same,Beating rate of human cardiomyocytes,"[9]; 10 μM, 8 h",35.0 ± 1.4 beats/minute
same,Beating rate of human cardiomyocytes,"[9]; 10 μM, 12 h",33.5 ± 0.7 beats/minute
same,Beating rate of human cardiomyocytes,"[9]; 10 μM, 24 h",30.0 ± 0 beats/minute
same,Beating rate of human cardiomyocytes,"[9]; 10 μM, 48 h",23.0 ± 0 beats/minute
same,Beating rate of human cardiomyocytes,"[9]; 50 μM, 2 h",32.5 ± 0.7 beats/minute
same,Beating rate of human cardiomyocytes,"[9]; 50 μM, 4 h",32.0 ± 0 beats/minute
same,Beating rate of human cardiomyocytes,"[9]; 50 μM, 8 h",34.5 ± 0.7 beats/minute
same,Beating rate of human cardiomyocytes,"[9]; 50 μM, 12 h",33.0 ± 1.4 beats/minute
same,Beating rate of human cardiomyocytes,"[9]; 50 μM, 24 h",29.5 ± 0.7 beats/minute
same,Beating rate of human cardiomyocytes,"[9]; 50 μM, 48 h",23.5 ± 0.7 beats/minute
same,change in beating rate or rhythm of cardiomyocytes (observation),[9]; [13],no apparent change in beating rate or rhythm
